Source: PubChem (several laboratories)
The sample as a whole holds a higher share of hits than the screen did.
Lmaj promast – Leishmania major promastigote growth inhibition, primary screen | Leishmania major promastigotes, resazurin fluorescence viability | inhibition, % at 10 µM | hit rate 9% among 200,000; in the data active means inhibition above about 50%;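 further: promastigotes grown with compound for 44 hours at 28 °C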
MPTP inh – mitochondrial permeability transition pore inhibitors, primary screen, biochemical, isolated mouse mitochondria, absorbance | hit rate 1.4% among 360,000 | inhibition, % at 10 µM | Ca2+ swelling absorbance, 30 min;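 active means inhibition of 50% or more, scaled per plate between neutral and stimulator controls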;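 further: 0% = DMSO wells given calcium and 100% = 1 mM EGTA wells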
T cruzi inh – inhibitors of intracellular T. cruzi growth, primary screen, luminescence, NIH3T3 host cells; T. cruzi beta-gal in NIH3T3, 90 h; inhibition, % (no concentration beside the values); hit rate 1.4% among 300,000; AID 1885, 2009;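 active means mean inhibition across valid replicates above about 55%, limit read from the data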;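 further: signal also drops with host cell toxicity which is not excluded here; 0% = plate median of DMSO wells and 100% = zero luminescence signal; higher percent means less beta-gal luminescence so fewer parasites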
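Assay system: NIH/3T3 fibroblasts plus reporter T. cruzi. Amount: NIH/3T3 cells, 5,000 per well. Buffer or medium: DMEM, 2% fetal bovine serum. Doses: compound pinned at 50 nL/well, DMSO. Schedule: ≥90 h infection period, 3 h prior cell attachment. Signal: luminescent β-galactosidase signal after 60 min lysis. Read-out: parasite load inhibition, %.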
Redox H2O2 prof – compounds producing H2O2 with reducing agent – biochemical, NIH compound library profiling, artefact control for MLSCN library redox annotation, primary screen | activation, % at 10 µM | hit rate 0.03% among 200,000 | DTT-dependent redox cycling H2O2, phenol red/HRP absorbance; 100% = 100 µM peroxide control, 0% = buffer;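 active means activation of at least 50% relative to the plate's high and low controls in the primary single-dose screen; inactive means activation below 50%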;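 further: compound incubated with DTT at 0.8 mM final as the reducing agent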
Hep lipid drop – inhibitors of hepatocyte lipid droplet formation, primary screen, imaging, high-throughput imaging, BODIPY stain; AML12 mouse hepatocytes, oleate lipid droplets; hit rate 0.4% among 240,000; AID 1656, 2009; inhibition, % at 6.5 µM;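 active means lipid droplet intensity inhibited by at least 50%, with more than 500 cells counted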
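System: AML12 hepatocytes (mouse). Probe or stimulus: oleic acid at 100 µM to induce lipid droplet formation. Times: overnight treatment with compound plus oleate. Detection: Image-based BODIPY and DAPI two-channel analysis. Evaluation: percent inhibition of filter-corrected integrated lipid droplet intensity per well.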
Starred values were filed as active, the others as inactive; ? = inconclusive; . = no result given.

SMILES | Lmaj promast | MPTP inh | T cruzi inh | Redox H2O2 prof | Hep lipid drop
O=S(=O)(Nc1cc(Sc2ncn[nH]2)c(O)c2ccccc12)c1ccccc1 | 99* | 1 | . | 19 | -39
COC(=O)C1=C(C)N(Cc2ccco2)C(=O)/C1=C\c1ccc([N+](=O)[O-])cc1 | 99* | 0 | -9 | 0 | 5
NC(=S)N/N=C/c1ccc2cccc(OCc3ccccc3)c2n1 | . | 0 | 44 | . | -28
COc1ccccc1CCNC(=O)c1ccc(NC(=O)CC2SC(N3CCCCC3)=NC2=O)cc1 (stereo unspecified) | . | -1 | . | . | .
Cc1nn(C)c2ncc(C(N)=O)c(Oc3ccc(Cl)cc3)c12 | . | 2 | 4 | . | 24
CCC(CO)Oc1cc(NC(=O)c2ccccc2[N+](=O)[O-])c2ncn(C(C)C)c2c1 (stereo unspecified) | . | -2 | . | . | .
O=C(Cc1ccccc1)NC1CCN(Cc2ccccc2)CC1 | 82* | 0 | 43 | -2 | 8
Cc1c(CN2CCCC(CO)(Cc3cccc(Cl)c3)C2)cnn1C (stereo unspecified) | 61* | 0 | 16 | 0 | -13
CCC(=O)Nc1ccc(/C(C)=N\NC(=O)c2ccc(C)s2)cc1 | 96* | -1 | -8 | -4 | .
S=C(NCc1cccnc1)Nc1cccc2ccccc12 | 92* | 1 | 27 | 1 | -14
CCOC(=O)C1(Cc2ccc(Cl)cc2)CCN(Cc2nccn2CC)CC1 | 79* | 0 | 6 | -1 | -2
O=c1[nH]c(CSc2ncccn2)nc2c1cnn2-c1ccccc1 | 54* | 0 | -5 | -1 | -8
CCn1c(COc2ccccc2)nnc1SCc1ccc(C#N)cc1 | 30 | 2 | 16 | -3 | .
COc1ccccc1CNS(=O)(=O)CCNCc1ccco1 | . | -3 | . | . | .
O=C(CC(c1ccccc1)c1ccccc1O)NCc1ccccc1Cl (stereo unspecified) | 51* | 4 | -6 | 0 | -10
O=C(CN(C(=O)CCC(=O)Nc1nccs1)c1ccc(F)c(Cl)c1)NCc1ccco1 | 90* | 4 | 5 | -3 | -14
O=c1cc(CN2CCCCC2)c2c(ccc3ccccc32)o1 | . | 0 | . | . | .
COCC(C)OC(=O)C(C#N)c1nc2ccccc2nc1N1CCN(Cc2ccccc2)CC1 (stereo unspecified) | 67* | 0 | ? | 0 | .
CC(=O)N(CCCN(C)C)CCC(C)CCC=C(C)C (stereo unspecified) | 100* | 2 | 65* | -1 | 0
Oc1ccc(Cl)cc1-c1cc(-c2ccco2)[nH]n1 | 90* | 0 | -9 | -4 | .
CN(c1cccc(NC(=O)CN(c2ccc(C34CC5CC(CC(C5)C3)C4)cc2)S(C)(=O)=O)c1)S(C)(=O)=O | 90* | 4 | 65* | 1 | .
Cc1ccc(CNC(=O)c2ccc([N+](=O)[O-])o2)cc1 | 76* | -3 | 47 | -4 | .
FC(F)(F)c1ccc(Cl)c(N/N=C/c2ccc(N3CCOCC3)s2)c1 | 98* | 2 | 25 | 0 | 10
CC(C)(O)C#Cc1ccc(CN2CCCC(CO)(Cc3cccc(Cl)c3)C2)cc1 (stereo unspecified) | 97* | 2 | 58* | 0 | -14
Cc1cc(-c2ccccc2)nc(Nc2nc3c(C)cccc3c(=O)[nH]2)n1 | . | 3 | . | . | .
SMILES | Lmaj promast | MPTP inh | T cruzi inh | Redox H2O2 prof | Hep lipid drop
N=C1/C(=C\c2coc3ccc(O)cc3c2=O)C(=O)N=C2SC=CN12 | . | 1 | 5 | . | -5
O=C(O)CCNc1nc(-c2ccccc2)nc2ccccc12 | 12 | 1 | -1 | 0 | 19
COC(=O)C1=CN(c2ccc(F)cc2)C(N)=C(C#N)C1c1cccc(F)c1 (stereo unspecified) | . | 0 | . | . | .
CCOC(=O)C1(Cc2ccc(Cl)cc2)CCN(C(=O)CCc2ccncc2)CC1 | 26 | 0 | 24 | -1 | -8
CCCCC[n+]1ccn(-c2nc3ccccc3nc2[N-]S(=O)(=O)c2ccc(C)cc2)c1 | 100* | 0 | 5 | 1 | .
C=CCn1c(=O)/c(=C2/Sc3ccccc3N2CC)s/c1=C1/C(=O)NN=C1C | 97* | . | 52 | 6 | -14
N#Cc1ccc(S(=O)(=O)N2CCN(C(=O)[C@@H]3CCCN3C(=O)c3cccs3)CC2)cc1 | . | 1 | . | . | .
Cc1ccc(S(=O)(=O)N(CC(=O)N=Nc2c(O)[nH]c3ccccc23)c2ccc(C)c(C)c2)cc1 | 96* | 20 | . | 0 | 8
COc1ccc(C(=O)OC(C)C(=O)NCC2CCCCC2)cc1S(=O)(=O)N1CCOCC1 (stereo unspecified) | . | 0 | . | . | .
CCCN(CCC)CCNC(=O)C1CCN(Cc2nc(-c3ccc(Cl)cc3)oc2C)CC1 | 98* | -8 | 73* | 5 | .
CCCN(CC(=O)NC(=O)NCc1ccccc1)CC(=O)Nc1ccc(F)c(F)c1F | . | 0 | . | . | .
CC(C)c1ccc(C(=O)NN2C(=O)C3CCCCC3C2=O)cc1 (stereo unspecified) | 8 | 1 | -9 | 0 | 7
Cc1cc(C)c2cc(C#N)c(NCCNC(=O)c3cccnc3)nc2c1 | . | 5 | . | . | .
Cc1cc(C)n(-c2nc3ccccc3c(=O)n2OCC#N)n1 | . | -1 | 59* | . | -16
O=C(CN1C(=O)NC2(CCCCC2)C1=O)Nc1ccc2[nH]c(=O)[nH]c2c1 | . | -3 | . | . | .
Cc1cccc(CN2C(=O)/C(=C\c3ccc(C(=O)NCCN4CCOCC4)cc3)Sc3ccccc32)c1 | . | -3 | 46 | . | 5
CCOc1ccc(-c2nnc(-c3ccccc3)n2-c2ccccc2)cc1 | 65* | 5 | 24 | -8 | -8
CCC(=NCCc1c(C)[nH]c2ccccc12)C1=C(O)CC(c2ccccc2)CC1=O (stereo unspecified) | 96* | 4 | -13 | 0 | -57
COc1ccc(-n2c(-c3ccc(Br)cc3)c[n+]3c2CCCCC3)cc1 | 100* | -1 | 66* | 0 | 4
O=[N+]([O-])c1ccc(NC(=S)N2CCOCC2)cc1 | -4 | -1 | -8 | 0 | 20
CCc1ccc(C2=NN(c3ccc(S(N)(=O)=O)cc3)C(c3ccc(F)cc3)C2)cc1 (stereo unspecified) | 78* | 3 | 29 | 2 | -1
Cc1nn(Cc2ccc(Cl)cc2)c(C)c1NC(=O)CCCn1nc([N+](=O)[O-])c(Cl)c1C | 23 | 0 | 57* | -1 | 14
O=C1N=C(N2CCCCC2)SC1=C1CCCC1 | 0 | 1 | -3 | 2 | .
CCN(CCNC(=O)Nc1ccc(Cl)cc1)c1ccccc1 | 96* | 22 | 21 | 0 | .
Cc1c(Cl)c([N+](=O)[O-])nn1Cc1ccc(C(=O)N/N=C\c2cccc(Br)c2)o1 | 55* | -1 | 28 | 2 | .
